Results gathered from unrelated publications.
Lines come from different studies, so protocols differ.
Target: Calcium/calmodulin-dependent protein kinase type II subunit beta (CAMK2B, Homo sapiens, UniProt Q13554)

| Structure (SMILES) | read-out | mode | method | concentration | endpoint | result |
| --- | --- | --- | --- | --- | --- | --- |
| Cc1nn(C)cc1-c1nc2c(N3CCN(Cc4ccc(Cl)cc4)CC3)c(Cl)cnc2[nH]1 | binding |  | competition with immobilised ligand | 1 µM | remaining binding | 94% |
| O=c1[nH]c2ccccc2n1C1CCN(Cc2ccc(-c3[nH]c4cc5ncnc5cc4nc3-c3ccccc3)cc2)CC1 | enzyme activity |  |  | 0.5 µM | remaining activity | 104% |
| Cn1cc(-c2cc(F)cc(N3CCn4c(cc5c4CCCC5)C3=O)c2CO)cc(Nc2ccc(N3CCN(C4COC4)CC3)cn2)c1=O | enzyme activity | inhibitor |  | 0.1 µM | inhibition | 7% |
| Cn1cncc1[C@@](O)(COc1ccc(C#N)cc1-c1ccc(OC(F)(F)F)cc1)c1ccc(C#N)cc1 | cell-free assay |  | competition with immobilised ligand | 1 µM | remaining binding | 90% |
| CC(C)(C)c1cc(C=C(C#N)C#N)cc(Br)c1O | enzyme activity | inhibitor |  | 0.5 µM | remaining activity | 99.3% |
| C#Cc1n[nH]c2c(-c3cn([C@@H](C)c4ccccc4)c(=O)[nH]c3=O)cc(F)cc12 | enzyme activity | inhibitor |  | 0.1 µM | inhibition | 6.5% |
| Nc1ncc(-c2nc(N3CCOCC3)nc(N3CCOCC3)n2)c(C(F)F)n1 | binding |  | competition with immobilised ligand | 10 µM | remaining binding | 69% |
| C#Cc1n[nH]c2c(-c3cn(C(C)c4ccccn4)c(=O)[nH]c3=O)cc(F)cc12 (centres unmarked) | enzyme activity | inhibitor |  | 1 µM | inhibition | 4.3% |
| COc1ncccc1-c1cnn2ccc(N3CCN(C(=O)OC(C)C)CC3)nc12 | binding |  | competition with immobilised ligand | 1 µM | remaining binding | 81% |
| N#CC1(c2ccccn2)CCN(Cc2cc(C(=O)O)c(=O)n3ccccc23)CC1 | cell-free assay |  | competition with immobilised ligand | 1 µM | remaining binding | 100% |
| Cn1cc(-c2cccc(N3CCc4c(sc5c4CC(C)(C)C5)C3=O)c2CO)cc(Nc2ccncn2)c1=O | enzyme activity | inhibitor |  | 1 µM | inhibition | 12% |
